Measured values from different studies.
Compare with care: the assays were run in different laboratories.
Target: Bone morphogenetic protein receptor type-2 (BMPR2, Homo sapiens, UniProt Q13873)
Sequence (Q13873 27-1038, as in one of the studies): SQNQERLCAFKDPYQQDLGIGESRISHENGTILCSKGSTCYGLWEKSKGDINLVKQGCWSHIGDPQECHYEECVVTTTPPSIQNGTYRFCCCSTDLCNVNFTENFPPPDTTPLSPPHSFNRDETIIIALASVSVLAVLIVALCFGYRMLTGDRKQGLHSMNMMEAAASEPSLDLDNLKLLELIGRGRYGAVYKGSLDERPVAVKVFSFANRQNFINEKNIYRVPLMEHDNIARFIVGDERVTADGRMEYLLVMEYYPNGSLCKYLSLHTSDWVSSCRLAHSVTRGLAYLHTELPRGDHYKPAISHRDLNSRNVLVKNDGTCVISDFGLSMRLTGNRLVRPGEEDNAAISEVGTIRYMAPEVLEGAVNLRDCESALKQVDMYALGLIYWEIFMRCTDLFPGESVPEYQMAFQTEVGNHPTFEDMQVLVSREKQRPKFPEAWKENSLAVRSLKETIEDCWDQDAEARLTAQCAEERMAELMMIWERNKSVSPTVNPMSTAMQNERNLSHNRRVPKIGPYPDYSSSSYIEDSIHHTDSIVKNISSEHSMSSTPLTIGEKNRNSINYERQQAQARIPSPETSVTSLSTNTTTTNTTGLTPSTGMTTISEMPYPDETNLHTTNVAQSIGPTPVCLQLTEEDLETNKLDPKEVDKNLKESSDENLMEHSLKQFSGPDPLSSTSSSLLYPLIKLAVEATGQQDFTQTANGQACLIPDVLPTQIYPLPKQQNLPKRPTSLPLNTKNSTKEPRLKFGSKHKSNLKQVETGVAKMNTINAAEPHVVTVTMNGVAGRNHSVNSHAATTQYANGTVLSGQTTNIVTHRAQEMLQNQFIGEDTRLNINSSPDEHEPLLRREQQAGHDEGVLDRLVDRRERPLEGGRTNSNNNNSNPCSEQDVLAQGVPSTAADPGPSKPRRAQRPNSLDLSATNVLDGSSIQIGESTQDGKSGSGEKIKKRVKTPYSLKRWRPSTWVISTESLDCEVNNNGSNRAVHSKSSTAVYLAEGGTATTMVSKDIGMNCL

Structure (SMILES)	read-out	mode	technique	concentration	quantity	value
Cc1sc(C(=O)NC2COC2)cc1-n1cc(NC(=O)Nc2c(F)cccc2Cl)cn1	enzyme activity	inhibitor	–	10 µM	remaining activity	84.5%
CS(=O)(=O)NCC[C@H](NC(=O)c1cncc2c1cnn2-c1ccc(F)cc1)c1ccnc(S(C)(=O)=O)c1	cell-free assay	–	competition with immobilised ligand	1 µM	remaining binding	100%
Cn1c2c(c3ccccc31)C(C#N)C(C)(C)NC2=O (stereo not drawn)	thermal stability	–	DSF	10 µM	ΔTm	0.2 °C
O=C(Nc1ccc(Oc2ccc(F)cc2)cc1)N1CCc2ncccc2[C@H]1c1ccc(F)cc1	cell-free assay	–	competition with immobilised ligand	1 µM	remaining binding	96%
CS(=O)(=O)Nc1cccc(-c2csc(NC(=O)CSc3nc4nccnc4c(=O)n3CCc3ccccc3)n2)c1	enzyme activity	inhibitor	–	10 µM	inhibition	3%
CC(C)(O)[C@H]1CC[C@H](Nc2ccc3ncc(-c4cccc(C(F)(F)F)c4)n3n2)CC1	enzyme activity	inhibitor	–	1 µM	remaining activity	37.3%
COc1cc(-c2cn(C3CCc4c(F)cccc4N(CC(F)(F)F)C3=O)nn2)ccc1-n1cnc(C)c1 (stereo not drawn)	cell-free assay	–	competition with immobilised ligand	1 µM	remaining binding	100%
Cn1cncc1C1=CN(c2ncnc3[nH]cnc23)CCS1	enzyme activity	inhibitor	radiometric	2 µM	inhibition	74%
Cn1c2c(Cl)c(Cl)ccc2c2cn[nH]c(=O)c21	thermal stability	–	DSF	10 µM	ΔTm	2.9 °C
O=C(Nc1cnn(-c2csc(C(=O)NC3COC3)c2)c1)Nc1c(F)cccc1Cl	enzyme activity	inhibitor	–	5 µM	remaining activity	77.2%
Cn1c2c(c3ccc(Cl)c(Cl)c31)C(C#N)C1(CCOCC1)NC2=O (stereo not drawn)	thermal stability	–	DSF	10 µM	ΔTm	0.9 °C
CN1CC(Oc2cnc(C#N)cc2-c2ccn3nc(NC(=O)C4CC4)cc3c2)C1	enzyme activity	inhibitor	–	1 µM	inhibition	1%
